Experimental data as given in ChEMBL document CHEMBL4257495, “Crystallomycin revisited after 60 years: aspartocins B and C” (2018).
≈ marks a conversion by molar mass, not a printed value. Calls of active or inactive are those of the source. No cut-off for these calls is given here.

How the values were obtained:
Staphylococcus aureus [1] = test: Antibacterial activity against Staphylococcus aureus ATCC 29213 by broth microdilution method; type: functional
In short: (§1)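 MIC by broth microdilution following CLSI guidelines, run in medium without added Ca2+ and with Ca2+ ions supplemented (level not given). Reference strains came from the Tarasevich State Research Institution collection of pathogenic microorganisms. Clinical MRSA/MRSE isolates came from the Russia Research Institute for Antibiotics Culture Collection.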

Staphylococcus aureus [2] = test: Antibacterial activity against methicillin-resistant Staphylococcus aureus 86 by broth microdilution method; type: functional; in short: as §1
Staphylococcus aureus [3] = test: Antibacterial activity against methicillin-resistant Staphylococcus aureus 88 by broth microdilution method; type: functional; in short: as §1
Staphylococcus aureus [4] = test: Antibacterial activity against methicillin-resistant Staphylococcus aureus 71001 by broth microdilution method; type: functional; in short: as §1
Staphylococcus aureus [5] = test: Antibacterial activity against methicillin-resistant Staphylococcus aureus 20450 by broth microdilution method; type: functional; in short: as §1
Staphylococcus aureus [6] = test: Antibacterial activity against methicillin-resistant Staphylococcus aureus 17 by broth microdilution method; type: functional; in short: as §1
[7] = tested on: Staphylococcus epidermidis; test: Antibacterial activity against methicillin-resistant Staphylococcus epidermidis C2001 by broth microdilution method; type: functional; in short: as §1
[8] = tested on: Staphylococcus epidermidis; test: Antibacterial activity against methicillin-resistant Staphylococcus epidermidis 004-T1 by broth microdilution method; type: functional; in short: as §1
[9] = tested on: Staphylococcus epidermidis; test: Antibacterial activity against methicillin-resistant Staphylococcus epidermidis 20459 by broth microdilution method; type: functional; in short: as §1
Enterococcus faecalis [10] = test: Antibacterial activity against Enterococcus faecalis ATCC 29212 by broth microdilution method; type: functional; in short: as §1
Enterococcus gallinarum [11] = test: Antibacterial activity against Enterococcus gallinarum VP4147 by broth microdilution method; type: functional
Staphylococcus aureus [12] = test: Antibacterial activity against Staphylococcus aureus ATCC 29213 in presence of Ca2+ by broth microdilution method; type: functional; in short: as §1
Staphylococcus aureus [13] = test: Antibacterial activity against methicillin-resistant Staphylococcus aureus 86 in presence of Ca2+ by broth microdilution method; type: functional; in short: as §1
Staphylococcus aureus [14] = test: Antibacterial activity against methicillin-resistant Staphylococcus aureus 88 in presence of Ca2+ by broth microdilution method; type: functional; in short: as §1
Staphylococcus aureus [15] = test: Antibacterial activity against methicillin-resistant Staphylococcus aureus 71001 in presence of Ca2+ by broth microdilution method; type: functional; in short: as §1
Staphylococcus aureus [16] = test: Antibacterial activity against methicillin-resistant Staphylococcus aureus 20450 in presence of Ca2+ by broth microdilution method; type: functional; in short: as §1
Staphylococcus aureus [17] = test: Antibacterial activity against methicillin-resistant Staphylococcus aureus 17 in presence of Ca2+ by broth microdilution method; type: functional; in short: as §1
[18] = tested on: Staphylococcus epidermidis; test: Antibacterial activity against methicillin-resistant Staphylococcus epidermidis C2001 in presence of Ca2+ by broth microdilution method; type: functional; in short: as §1
[19] = tested on: Staphylococcus epidermidis; test: Antibacterial activity against methicillin-resistant Staphylococcus epidermidis 004-T1 in presence of Ca2+ by broth microdilution method; type: functional; in short: as §1
[20] = tested on: Staphylococcus epidermidis; test: Antibacterial activity against methicillin-resistant Staphylococcus epidermidis 20459 in presence of Ca2+ by broth microdilution method; type: functional; in short: as §1
Enterococcus faecalis [21] = test: Antibacterial activity against Enterococcus faecalis ATCC 29212 in presence of Ca2+ by broth microdilution method; type: functional
Enterococcus gallinarum [22] = test: Antibacterial activity against Enterococcus gallinarum VP4147 in presence of Ca2+ by broth microdilution method; type: functional
Escherichia coli = test: Antibacterial activity against Escherichia coli ATCC 25922; type: functional, organism-based; in short: as §1
Aspergillus niger = test: Antifungal activity against Aspergillus niger ATCC 16404; type: functional, organism-based
Candida albicans = test: Antifungal activity against Candida albicans ATCC 14053; type: functional, organism-based
Staphylococcus aureus [23] = test: Ratio of MIC for Staphylococcus aureus ATCC 29213 in absence of Ca2+ to MIC for Staphylococcus aureus ATCC 29213 in presence of Ca2+; type: functional
[24] = tested on: Staphylococcus epidermidis; test: Ratio of MIC for methicillin-resistant Staphylococcus epidermidis C2001 in absence of Ca2+ to MIC for methicillin-resistant Staphylococcus epidermidis C2001 in presence of Ca2+; type: functional
[25] = tested on: Staphylococcus epidermidis; test: Ratio of MIC for methicillin-resistant Staphylococcus epidermidis 004-T1 in absence of Ca2+ to MIC for methicillin-resistant Staphylococcus epidermidis 004-T1 in presence of Ca2+; type: functional
Enterococcus faecalis [26] = test: Ratio of MIC for Enterococcus faecalis ATCC 29212 in absence of Ca2+ to MIC for Enterococcus faecalis ATCC 29212 in presence of Ca2+; type: functional
Enterococcus gallinarum [27] = test: Ratio of MIC for Enterococcus gallinarum VP4147 in absence of Ca2+ to MIC for Enterococcus gallinarum VP4147 in presence of Ca2+; type: functional

SMILES	MIC (Staphylococcus aureus [1]) [µg/mL]	MIC (Staphylococcus aureus [2]) [µg/mL]	MIC (Staphylococcus aureus [3]) [µg/mL]	MIC (Staphylococcus aureus [4]) [µg/mL]	MIC (Staphylococcus aureus [5]) [µg/mL]	MIC (Staphylococcus aureus [6]) [µg/mL]	MIC [7] [µg/mL]	MIC [8] [µg/mL]	MIC (Enterococcus faecalis [10]) [µg/mL]	MIC (Enterococcus gallinarum [11]) [µg/mL]	MIC (Staphylococcus aureus [12]) [µg/mL]	MIC (Staphylococcus aureus [13]) [µg/mL]	MIC (Staphylococcus aureus [14]) [µg/mL]	MIC (Staphylococcus aureus [15]) [µg/mL]	MIC (Staphylococcus aureus [16]) [µg/mL]	MIC (Staphylococcus aureus [17]) [µg/mL]	MIC [18] [µg/mL]	MIC [19] [µg/mL]	MIC [20] [µg/mL]	MIC (Enterococcus faecalis [21]) [µg/mL]	also measured
CCCCCCCCCC(=O)N[C@@H](Cc1c[nH]c2ccccc12)C(=O)N[C@@H](CC(N)=O)C(=O)N[C@@H](CC(=O)O)C(=O)N[C@@H]1C(=O)NCC(=O)N[C@@H](CCCN)C(=O)N[C@@H](CC(=O)O)C(=O)N[C@H](C)C(=O)N[C@@H](CC(=O)O)C(=O)NCC(=O)N[C@H](CO)C(=O)N[C@@H]([C@H](C)CC(=O)O)C(=O)N[C@@H](CC(=O)c2ccccc2N)C(=O)O[C@@H]1C [DAPTOMYCIN]	0.5 (≈ 0.309 µM)	1 (≈ 0.617 µM)	0.5 to 1 (≈ 0.309 to 0.617 µM)	0.5 to 1 (≈ 0.309 to 0.617 µM)	1 (≈ 0.617 µM)	2 (≈ 1.23 µM)	1 (≈ 0.617 µM)	1 (≈ 0.617 µM)	4 (≈ 2.47 µM)	8 (≈ 4.94 µM)	–	–	–	–	–	–	–	–	–	–	MIC [9]: 1 µg/mL (≈ 0.617 µM)
CCC(C)CCCCCCC/C=C\CC(=O)N[C@@H](CC(=O)O)C(=O)N[C@@H]1C(=O)N2CCCC[C@@H]2C(=O)N[C@@H]([C@H](C)C(=O)O)C(=O)N[C@@H](CC(=O)O)C(=O)NCC(=O)N[C@@H](CC(=O)O)C(=O)NCC(=O)N[C@H](C(C)N)C(=O)N[C@@H](C(C)C)C(=O)N2CCC[C@H]2C(=O)N[C@@H]1C (some centres undefined)	4 to 8 (≈ 3.03 to 6.07 µM)	8 (≈ 6.07 µM)	8 (≈ 6.07 µM)	8 (≈ 6.07 µM)	8 (≈ 6.07 µM)	8 (≈ 6.07 µM)	4 to 8 (≈ 3.03 to 6.07 µM)	16 (≈ 12.1 µM)	16 (≈ 12.1 µM)	16 (≈ 12.1 µM)	2	2	2	2	1 to 2	4	2	4	4	8	MIC (Enterococcus gallinarum [22]): 4 to 8 µg/mL; Activity (Escherichia coli): inactive; Activity (Aspergillus niger): inactive; Activity (Candida albicans): inactive; Ratio (Staphylococcus aureus [23]): 2 - 8; Ratio [24]: 2 - 8; Ratio [25]: 2 - 8; Ratio (Enterococcus faecalis [26]): 2 - 8; Ratio (Enterococcus gallinarum [27]): 2 - 8
CC(C)CCCCCCC/C=C/CC(=O)N[C@@H](CC(=O)O)C(=O)N[C@@H]1C(=O)N2CCCC[C@@H]2C(=O)N[C@@H]([C@H](C)C(=O)O)C(=O)N[C@@H](CC(=O)O)C(=O)NCC(=O)N[C@@H](CC(=O)O)C(=O)NCC(=O)N[C@H](C(C)N)C(=O)N[C@@H](C(C)C)C(=O)N2CCC[C@H]2C(=O)N[C@@H]1C (some centres undefined)	16 (≈ 12.3 µM)	16 (≈ 12.3 µM)	16 (≈ 12.3 µM)	16 (≈ 12.3 µM)	16 (≈ 12.3 µM)	–	16 (≈ 12.3 µM)	32 (≈ 24.5 µM)	–	–	4	4	4	4	2	4	4	4	4	8	MIC (Enterococcus gallinarum [22]): 4 to 8 µg/mL; Activity (Escherichia coli): inactive; Activity (Aspergillus niger): inactive; Activity (Candida albicans): inactive; Ratio (Staphylococcus aureus [23]): 2 - 8; Ratio [24]: 2 - 8; Ratio [25]: 2 - 8
